This is a sample that favours compounds with a hit; in the whole collection about 3.5% have one here.
MrgX1 antag – blocks BAM8-22 activation of human MrgX1 receptor. MRGX1-HEK293 calcium flux, Fluo-4, BAM8-22 antagonism; stronger effect = lower value. B-score at 10 µM. 1.3% of 310,000 active. AID 588676;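 active = calcium-response B-score plate-corrected more than 3 library SD below zero, starting fluorescence within 5 deviations, no agonist response on first addition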;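 note: peak minus trough fluorescence over baseline after final BAM8-22 challenge near maximal dose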
Target sequence (Q96LB2 whole entry, looked up): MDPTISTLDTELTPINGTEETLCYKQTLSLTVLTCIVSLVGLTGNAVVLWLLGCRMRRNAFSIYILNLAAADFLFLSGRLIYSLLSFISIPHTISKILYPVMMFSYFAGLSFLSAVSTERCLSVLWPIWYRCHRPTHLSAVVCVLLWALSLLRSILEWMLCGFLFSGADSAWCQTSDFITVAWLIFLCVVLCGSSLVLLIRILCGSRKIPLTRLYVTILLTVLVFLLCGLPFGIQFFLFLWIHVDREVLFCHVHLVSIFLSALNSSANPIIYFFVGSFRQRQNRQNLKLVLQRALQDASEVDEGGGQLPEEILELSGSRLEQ
MrgX1 PAM – allosterically activates human MrgX1 receptor signaling; Q96LB2; MrgX1-HEK293, Fluo-4 calcium flux, FDSS; stronger effect = higher value; B-score at 10 µM; 0.63% of 310,000 active;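 active = plate-corrected calcium response at least 3 library SD above typical, normal starting fluorescence, not activating the receptor alone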;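 note: compound read alongside a low EC10 to EC30 dose of BAM8-22 agonist; peak minus trough fluorescence over baseline measured at the second addition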
RGS4 act – potentiators or activators of RGS4; HEK293 M3R/inducible RGS4, carbachol calcium flux Fluo4; stronger effect = lower value; B-score at 10 µM; 0.92% of 310,000 active;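 active = B-score of the integrated calcium signal more than 4 SD below the library mean, with starting fluorescence not abnormally high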;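 note: negative B-score means reduced calcium response which marks RGS4 activation or potentiation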
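Test system: HEK293 cells with stable M3R and inducible RGS4; also added: carbachol at ECmax as muscarinic agonist stimulus; schedule: dye loading 30 min 37 °C, buffer rest 30 min RT; technique: kinetic calcium fluorescence imaging with Fluo4-AM dye, 2 µM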
RGS4 inh – inhibitors of human RGS4 | P49798 | HEK293 M3R/RGS4 inducible, Fluo-4 calcium flux; stronger effect = higher value; triggered by carbachol at its EC20 | B-score at 10 µM | 0.45% of 310,000 active;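 active = B-score, a plate-corrected calcium signal, over three deviations above library mean, with baseline fluorescence within five deviations of library mean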;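 note: RGS4 expression induced by doxycycline in cells with stable M3 receptor; B-score is computed from the integrated fluorescence ratio over baseline after carbachol; higher B-score means a larger calcium signal and so more RGS4 inhibition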
Target sequence (P49798 whole entry, looked up): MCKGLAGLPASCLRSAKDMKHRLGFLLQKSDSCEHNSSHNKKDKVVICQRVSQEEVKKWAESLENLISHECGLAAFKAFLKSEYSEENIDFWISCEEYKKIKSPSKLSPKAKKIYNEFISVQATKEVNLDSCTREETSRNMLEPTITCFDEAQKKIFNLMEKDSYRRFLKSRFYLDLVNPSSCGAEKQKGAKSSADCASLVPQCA
MrgX1 ag – activates human MrgX1 receptor signaling; Q96LB2; MrgX1-HEK293 cells, Fluo-4 calcium fluorescence, agonist mode; stronger effect = higher value; B-score at 10 µM; 0.44% of 310,000 active; AID 588627;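 active = calcium response B-score plate-corrected fluorescence ratio at least 3 library SD, with starting fluorescence B-score inside 5 SD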
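Material: HEK293 cells stably expressing human MrgX1 receptor | Quantity: 15,000 cells per well | Times: Cells plated overnight, dye loaded 0.5 h 37 °C, 0.5 h room temperature | Measured by: Kinetic Fluo-4 NW fluorescence of intracellular calcium | Control set: Positive and negative controls per plate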
MrgX1 ant reconf – confirmation of human MrgX1 receptor antagonists. remaining BAM8-22 calcium response % of control (stronger effect = lower value), % at 10 µM. 19% of 2,300 active. MrgX1-HEK293, BAM8-22 calcium flux, Fluo-4; stronger effect = lower value. shares compounds with MrgX1 antag;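 active = remaining agonist calcium response no higher than 100% minus 3 SD of agonist-only control wells, with starting fluorescence near control levels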;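 note: agonist BAM8-22 given at a near maximal EC90 to ECmax level; peak minus minimum fluorescence divided by baseline after agonist addition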
HEK293 Ca flux – counter-screen for MrgX1 antagonists: effect in parental HEK293 cells; shares compounds with MrgX1 antag; AID 624111; Fluo-4 calcium fluorescence, FDSS; fluorescence ratio F(max-min)/F0 at 10 µM; 2% of 4,000 active;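 active = duplicate-averaged calcium fluorescence ratio at least three times the standard deviation of buffer wells, a nonspecific response in parental cells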
HEK293 Ca counter – activity in parental HEK293 cells without MrgX1; 0.4% of 4,000 active; fluorescence ratio F(max-min)/F0 at 10 µM; parental HEK293 calcium flux, Fluo-4 fluorescence ratio; stronger effect = higher value; shares compounds with MrgX1 antag;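 active = calcium fluorescence ratio, averaged over duplicates, at least 3 SD of the buffer-well ratio, meaning a nonspecific response in receptor-free cells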;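 note: untransfected parental HEK293 lacking MrgX1 used as counterscreen for MrgX1 allosteric activators; fluorescence change taken during the second addition on a kinetic imager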
HEK293 Ca cntr2 – MrgX1 activator counter-screen hit in parental HEK293 cells | shares compounds with MrgX1 antag | Fluo-4 calcium fluorescence (FDSS); stronger effect = higher value | fluorescence ratio F(max-min)/F0 at 10 µM | 8.7% of 4,000 active | AID 624115;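 active = calcium fluorescence ratio at least three times the spread of buffer wells, meaning a non-specific response in parental cells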
An asterisk follows results filed as active; i = inactive; . = no result shown.

SMILES	MrgX1 antag	MrgX1 PAM	RGS4 act	RGS4 inh	MrgX1 ag	MrgX1 ant reconf	HEK293 Ca flux	HEK293 Ca counter	HEK293 Ca cntr2
O=C(Cn1c(NCCO)nc2ccccc21)NCC1CCCO1 (stereo not drawn)	-4.7*	i	i	i	i	i	i	i	i
OCCN(CC#CC(O)(c1ccccc1)C1CCCCC1)CCO (stereo not drawn)	i	i	i	i	i	.	.	.	.
O=S(=O)(NC1CCCCC1N1CCN(c2ccccc2F)CC1)c1ccc(Cl)cc1 (stereo not drawn)	-9.6*	i	i	i	i	i	i	i	i
CC1c2[nH]c3ccccc3c2CCN1C(=O)Nc1ccccc1 (stereo not drawn)	-7.5*	i	i	i	i	i	i	i	i
Cc1cccc(CC2CC(=O)N(c3ccccc3)C2=O)c1 (stereo not drawn)	i	i	i	i	i	.	.	.	.
COCCN=C1Sc2nc3ccc(C)cc3cc2CN1Cc1ccco1	-5.4*	i	i	i	i	i	i	i	i
CN=Cc1cc(-c2ccccc2)sc1O	-6.2*	i	i	i	i	i	i	i	i
CCN(C(=O)c1c(-c2ccccc2)noc1C)c1ccccc1	-4.6*	i	i	i	i	i	i	i	i
CC(c1ccccc1C(O)(c1ccccc1)c1ccccc1)N(C)C (stereo not drawn)	-5.4*	i	i	i	i	i	i	i	i
COc1ccc(C(=O)c2cn[nH]c2-c2cc(Cl)ccc2O)cc1	i	i	i	i	i	.	.	.	.
COc1ccc(-c2nnc(N(C)C(=O)c3ccco3)s2)cc1OC	-7.5*	i	i	i	i	i	i	i	i
Cc1ccc(S(=O)(=O)O/N=C2\CCCc3ccccc32)cc1	i	i	i	i	i	.	.	.	.
CN(C)c1nc(NCc2ccccc2)nc(N/N=C/c2ccccc2F)n1	i	i	i	i	i	.	.	.	.
CN(C)c1ccc(P(=O)(OCc2ccccc2)C(O)c2ccccc2F)cc1 (stereo not drawn)	i	i	i	i	i	.	.	.	.
O=C(N/C(=C/c1ccco1)C(=O)N1CCCCCC1)c1ccccc1	i	i	i	i	i	.	.	.	.
COc1ccc(O)c(/C=N/NC(=O)CSc2nnc(C)n2-c2ccccc2)c1	i	i	i	i	i	.	.	.	.
O=C1CC(N2CCC(O)(c3ccc(Br)cc3)CC2)C(=O)N1c1ccc(Cl)cc1 (stereo not drawn)	-6.5*	i	i	i	i	i	i	i	i
COC(=O)c1cccc(S(=O)(=O)N2CCCC2)c1	-5.9*	i	i	i	i	i	i	i	i
Cc1ccc(-c2nnc(SCC(N)=O)n2C)cc1	-4.9*	i	i	i	i	i	i	i	i
Cc1nc2cc(-c3cccs3)[nH]n2c(=O)c1C	-5.2*	i	i	i	i	i	i	i	i
c1ccc(-c2nc(N3CCN(c4ccccc4)CC3)nc(-n3ccnc3)n2)cc1	i	i	i	i	i	.	.	.	.
COc1ccc(NC(=O)c2nnn(Cc3ccc(SC)cc3)c2N)c(OC)c1	-4.7*	i	i	i	i	i	i	i	i
Cc1ccc(-n2nc3c(=O)n(CC(=O)c4ccc(F)cc4)nc(C)c3c2C)cc1	i	i	i	i	i	.	.	.	.
O=C1CCCC2=C1C(c1ccccc1)C1C(=O)c3ccccc3C1=N2 (stereo not drawn)	i	i	i	i	i	.	.	.	.
O=C(NCc1ccc2c(c1)OCO2)c1ccc(Br)cc1	i	i	i	i	i	.	.	.	.
SMILES	MrgX1 antag	MrgX1 PAM	RGS4 act	RGS4 inh	MrgX1 ag	MrgX1 ant reconf	HEK293 Ca flux	HEK293 Ca counter	HEK293 Ca cntr2
COC(=O)c1ccc2c(=O)sc(N3CCC(C(N)=O)CC3)nc2c1	-7.6*	i	i	i	i	i	i	i	i
Cc1cc(C)n(/N=C\c2c(O)ccc3ccccc23)c(=O)c1C(N)=O	i	i	i	i	i	.	.	.	.
COC(=O)c1cc(NC(=O)c2ccc(-c3ccccc3)cc2)ccc1Cl	-8.1*	i	i	i	i	i	i	i	i
O=[N+]([O-])c1ccccc1S(=O)(=O)Oc1ccc(/C=N/n2cnnc2)cc1	i	i	i	i	i	.	.	.	.
CCOC(=O)N1CCN(C(=O)NC2CCCCC2)CC1	i	i	i	i	i	.	.	.	.
O=C(c1ccc(Cl)c(S(=O)(=O)N2CCCCC2)c1)N1CCCCC1	i	i	i	i	i	.	.	.	.
COc1ccc(/C=N/Nc2cc(C)nc3ccc(Br)cc23)cc1	i	i	i	i	i	.	.	.	.
CCC(=O)c1ccc(OCC(=O)N(C)CC(=O)Nc2cccc(F)c2)cc1	i	i	i	i	i	.	.	.	.
CCc1ccc(N(CC)C(=O)Cc2c(C(=O)O)n(C)c3ccccc23)cc1	-6.6*	i	i	i	i	i	i	i	i
CC(C)(C)n1ncc2c(=O)n(Cc3cccc(Cl)c3)cnc21	i	i	i	i	i	.	.	.	.
COCc1nc(-c2ccc(-c3ccc(OC)cc3)nc2OC)no1	-11*	i	i	i	i	i	i	i	i
CC(C)Oc1ccc(C(=O)N2CCCc3ccccc32)cc1	-6.3*	i	i	i	i	i	i	i	i
CN(C)CCNC(=O)c1ccccc1-c1cc2ccccc2c(=O)o1	i	i	i	i	i	.	.	.	.
CNCCCOc1ccc2c(c1)CCC2	-5*	i	i	i	i	i	i	i	i
CSC1=NCCN1C(=O)c1c(-c2ccccc2Cl)noc1C	-6.9*	i	i	i	i	i	i	i	i
CCOc1ccc(NC(=O)CCSc2nnc(C)s2)cc1	i	i	i	i	i	.	.	.	.

Source: PubChem BioAssay (Johns Hopkins Ion Channel Center)
